# Assay results taken from article PMC7316614 (ACS nano, 2020).
# Peptide text beside a SMILES is read from it.
# How the values were obtained:
# HepG2 cells [1] = assay: Cell viability / cytotoxicity; format: cell-based
# Method in brief: (§1)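 HeLa and HepG2 grown in MEM with 10% (vol/vol) FBS and 0.5% (vol/vol) each penicillin and streptomycin, at 37 °C under 5% CO2. IC50 taken on the 2nd day of exposure to the test compound. Means ± SD from n > 3 independent experiments; significance by t-test.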
# HS-5 cells [2] = assay: Multidrug resistance; format: cell-based; conditions: normal cell line, Figure S5
# [3] = Solubility of the enzymatic product; format: physicochemical; conditions: direct suspension of the enzymatic product
# [4] = Critical micelle concentration; format: physicochemical; conditions: Figure S6
# Drug loading efficiency = format: physicochemical; conditions: determined from the LE%
# enterokinase (ENTK) = enterokinase (ENTK) (Homo sapiens, UniProt P98073); assay: Enzymatic cleavage by ENTK; format: biochemical; conditions: Flag-(C16)2 at 200 μM (above CMC), Figure S7D
# Chain of enterokinase (ENTK) (P98073 whole entry, species assumed): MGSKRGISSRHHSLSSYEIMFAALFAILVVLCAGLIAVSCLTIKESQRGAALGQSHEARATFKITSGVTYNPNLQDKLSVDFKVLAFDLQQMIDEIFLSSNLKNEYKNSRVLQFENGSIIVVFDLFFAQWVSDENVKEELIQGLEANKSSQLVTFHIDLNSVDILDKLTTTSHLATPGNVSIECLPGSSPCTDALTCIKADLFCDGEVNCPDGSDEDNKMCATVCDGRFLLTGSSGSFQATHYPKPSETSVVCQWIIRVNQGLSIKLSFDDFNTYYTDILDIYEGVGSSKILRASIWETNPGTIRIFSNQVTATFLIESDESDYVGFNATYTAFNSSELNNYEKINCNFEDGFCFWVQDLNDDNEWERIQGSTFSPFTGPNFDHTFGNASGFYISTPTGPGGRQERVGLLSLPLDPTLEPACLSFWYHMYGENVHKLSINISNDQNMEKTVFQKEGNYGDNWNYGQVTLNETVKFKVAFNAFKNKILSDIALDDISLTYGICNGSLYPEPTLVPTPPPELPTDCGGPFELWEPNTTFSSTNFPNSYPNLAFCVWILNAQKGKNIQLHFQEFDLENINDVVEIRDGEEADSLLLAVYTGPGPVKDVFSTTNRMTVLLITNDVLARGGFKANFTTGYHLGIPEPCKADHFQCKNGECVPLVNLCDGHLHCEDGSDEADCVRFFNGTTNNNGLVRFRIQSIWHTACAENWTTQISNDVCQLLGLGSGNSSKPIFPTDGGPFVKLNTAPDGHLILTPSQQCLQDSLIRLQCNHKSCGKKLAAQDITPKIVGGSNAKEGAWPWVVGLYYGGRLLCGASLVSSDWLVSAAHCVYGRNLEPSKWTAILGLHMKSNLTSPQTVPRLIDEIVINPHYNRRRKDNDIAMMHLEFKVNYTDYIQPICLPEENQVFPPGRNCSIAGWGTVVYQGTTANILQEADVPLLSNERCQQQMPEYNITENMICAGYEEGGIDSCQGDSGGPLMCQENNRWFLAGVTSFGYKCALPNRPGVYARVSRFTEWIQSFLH
# HeLa cells [5] = assay: Cell viability / cytotoxicity; format: cell-based; conditions: Flag-(C16)2 alone, 48h
# Method in brief: as §1
# AML12 cells = assay: Cell viability / cytotoxicity; format: cell-based
# HS-5 cells [6] = assay: Cell viability / cytotoxicity; format: cell-based
# [7] = system: cytochrome c in HepG2 cells; assay: Cytochrome c in cytosol, Western blot; format: cell-based; conditions: 100, 50, 25 μM, 48 h
# Method in brief: (§2)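 Cells were exposed to the test compound for 48 h (HepG2: 100, 50, 25 and 0 μM). The cytosol fraction was blotted for cytochrome c. Protein was quantified by Coomassie, and 20 μg per lane was run on SDS-PAGE and transferred to PVDF. Bands were quantified by densitometry. Data are means ± SD, n > 3, t-test.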
# [8] = system: cytochrome c in HeLa cells; assay: Cytochrome c in cytosol, Western blot; format: cell-based; conditions: different concentration, Figure S17
# Method in brief: as §2
# HepG2 cells [9] = assay: Mitochondrial membrane potential by Rhodamine 123; format: cell-based; conditions: 50 μM, 48 h
# HeLa cells [10] = assay: Mitochondrial membrane potential by Rhodamine 123; format: cell-based; conditions: 48h, Rhodamine 123, Figure S15
# HepG2 cells [11] = assay: Mitochondrial accumulation, fluorescence imaging with MitoTracker; format: cell-based; conditions: Flag-(C16)2, 48h
# Self-assembly = format: physicochemical; conditions: 50 μM
compound,measurement,setting,value
"O=C(N[C@H](CO)[C@H](O)c1ccc([N+](=O)[O-])cc1)C(Cl)Cl [CLRP, chloramphenicol, reference compound]","cell viability, HepG2","HepG2 cells [1]; free CLRP alone, Figure 2A",hardly suppresses the viability
same,"change of MDR, HS-5",HS-5 cells [2],Neither CLRP nor CLRP mixed with Flag-(C16)2 significantly change the MDR
Gly-Glu-(C16)2,solubility,[3],poor solubility
"CCCCCCCCCCCCCCCCNC(=O)CC[C@H](NC(=O)CNC(=O)[C@H](CCCCN)NC(=O)[C@H](CC(=O)O)NC(=O)[C@H](CC(=O)O)NC(=O)[C@H](CC(=O)O)NC(=O)[C@H](CC(=O)O)NC(=O)[C@H](CCCCN)NC(=O)[C@H](Cc1ccc(O)cc1)NC(=O)[C@@H](N)CC(=O)O)C(=O)NCCCCCCCCCCCCCCCC [Flag-(C16)2] (HELM PEPTIDE1{D.Y.K.D.D.D.D.K.G.E.[CCCCCCCCCCCCCCCCN[*:1]]}|CHEM1{[CCCCCCCCCCCCCCCCN[*:1]]}$PEPTIDE1,CHEM1,10:R3-1:R1$$$V2.0)",critical micelle concentration (CMC),[4],43 µM
same,encapsulation capacity (EC),Drug loading efficiency,66.7 μg CLRP in per mg Flag-(C16)2 micelles
same,hydrolysis by ENTK,enterokinase (ENTK),hydrolyzes
same,"cell viability, HepG2","HepG2 cells [1]; Flag-(C16)2 alone, 48h",decrease of cell viability
same,"cell viability, HeLa",HeLa cells [5],decrease of cell viability
same,"cell death, AML12",AML12 cells,hardly induces cell death
same,"cell death, HS-5",HS-5 cells [6],hardly induces cell death
same,"cytochrome c in the cytosol, HepG2",[7],increased cytochrome c
same,"cytochrome c in the cytosol, HeLa",[8],increased cytochrome c
same,"mitochondrial membrane potential, HepG2",HepG2 cells [9],reduced mitochondrial membrane potential
same,"mitochondrial membrane potential, HeLa",HeLa cells [10],reduced mitochondrial membrane potential
same,"mitochondrial morphology, HepG2",HepG2 cells [11],fragmental mitochondria
same,self-assembly after adding ENTK,"Self-assembly; ENTK, 24 h, 37 °C, static light scattering",larger micelle-like aggregates
same,self-assembly in solution,Self-assembly; before ENTK,self-assembles into nanoparticles
